The values below come from ChEMBL document CHEMBL3351972, “Indole-3-ethylsulfamoylphenylacrylamides: potent histone deacetylase inhibitors with anti-inflammatory activity” (Eur J Med Chem, 2014).

In data set [1] the test system is RAW264.7. Put plainly: Toxicity against mouse RAW264.7 cells assessed as reduction in cell viability at 0.01 to 1 uM incubated for 24 hrs by MTT assay. The following applies: raw264.7, 24 h. Format: cell-based. In outline:
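Macrophages were exposed to compound at 0.01–1 for 24 h. Viability was then assessed by MTT assay.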
(In general: Formazan colour is commonly taken as a measure of viable cells.)

The subject of data set [2] is RAW264.7. Put plainly: Anti-inflammatory activity in LPS-stimulated mouse RAW264.7 cells assessed as suppression of iNOS protein expression at 0.01 to 1 uM pre-incubated for 30 mins before LPS stimulation for 24 hrs by Western blotting method. It counts as functional, cell-based. In outline: (§1)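 RAW 264.7 cells (1 × 10⁶/well) were pretreated with compound at 0.01–1 for 30 min, then stimulated with LPS (25 ng/mL) for 24 h. Whole-cell extracts were cleared at 17,000 g for 30 min at 4 °C, and protein was measured by Bradford. Blots were blocked in 5% milk/TBST, probed with primary antibody overnight at 4 °C, then HRP secondary (1:1000) 1 h RT. Data are mean ± SEM of three replicates, compared with the LPS-only group.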

The test system of data set [3] is RAW264.7. The data set is described as follows: Anti-inflammatory activity in LPS-stimulated mouse RAW264.7 cells assessed as suppression of COX2 protein expression at 0.01 to 1 uM pre-incubated for 30 mins before LPS stimulation for 24 hrs by Western blotting method. It counts as functional, cell-based. In outline: as §1
Background: A western blot detects proteins with antibodies after separation by electrophoresis.

Data set [4] deals with Transcription factor p65 (Mus musculus) (UniProt Q04207). The data set is described as follows: Inhibition of p65 phosphorylation in LPS-stimulated mouse RAW264.7 cells at 0.01 to 1 uM pre-incubated for 30 mins before LPS stimulation for 24 hrs by Western blotting method. It counts as cell-based. In outline:
as §1

Data set [5] has as its system Rattus norvegicus. The data set is described as follows: Anti-inflammatory activity in Wistar rat model of carrageenan-induced edema assessed as reduction in right hind paw thickness at 20 mg/kg, po dosed 1 hour before carrageenan injection measured 3 hrs post carrageenan challenge by digital plethysmometry. Format: functional, organism-based. Set-up: dose 20 mg/kg. Summed up: (§2)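 Male Wistar rats (7 weeks) were randomised into eight groups. They were dosed orally 1 h before carrageenan: vehicle (1% carboxymethyl cellulose + 0.5% Tween 80), test suspensions at 20 mg/kg, or indomethacin as positive control at 1 mg/kg. Carrageenan (0.5% w/v in saline) was injected intradermally into the base of the right hind paw. Paw change was read at 3 h by digital caliper and plethysmometer.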
On the technique in general: Carrageenan injected into the paw causes an acute inflammation.

Another data set has as its target Histone deacetylase. The data set is described as follows: Inhibition of HDAC in human HeLa cells nuclear extracts incubated for 30 mins by fluorescent assay. Format: cell-free.
The subject of data set [6] is RAW264.7. The data set is described as follows: Anti-inflammatory activity in LPS-stimulated mouse RAW264.7 cells assessed as suppression of nitric oxide production pre-incubated for 1 hr before LPS stimulation for 24 hrs by Griess reagent based assay. Format: functional, cell-based. In outline:
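Nitrite concentration was quantified against a standard dilution series of sodium nitrite.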

The test system of data set [7] is RAW264.7. Put plainly: Anti-inflammatory activity in LPS-stimulated mouse RAW264.7 cells assessed as suppression of TNFalpha production pre-incubated for 1 hr before LPS stimulation for 24 hrs by ELISA method. Format: functional, cell-based. In outline:
(§3)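 IL-6 and TNF-α were measured by ELISA. RAW 264.7 cells (1 × 10⁶) were plated and pretreated with or without compound for 1 h, then stimulated with LPS (25 ng/mL) for 24 h at 37 °C.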

Data set [8] deals with RAW264.7. Put plainly: Anti-inflammatory activity in LPS-stimulated mouse RAW264.7 cells assessed as suppression of IL6 production pre-incubated for 1 hr before LPS stimulation for 24 hrs by ELISA method. It counts as functional, cell-based. Summed up: as §3
The test system of data set [9] is RAW264.7. Put plainly: Anti-inflammatory activity in LPS-stimulated mouse RAW264.7 cells assessed as suppression of PGE2 production pre-incubated for 1 hr before LPS stimulation for 24 hrs by enzyme immunoassay method. Format: functional, cell-based. Summed up:
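RAW 264.7 cells (1 × 10⁶) were treated with or without compound for 1 h, then stimulated with LPS (25 ng/mL) for 24 h at 37 °C. PGE₂ in culture supernatants was measured by EIA kit.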

Data set [10] is described as follows: Retention time of the compound by HPLC method. Format: physicochemical.
For data set [11], the system named is RAW264.7. Put plainly: Inhibition of HDAC in mouse RAW264.7 cells assessed as increase in histone H3 acetylation at > 0.1 uM incubated for 24 hrs by Western blotting method.
The test system of data set [12] is Rattus norvegicus. Put plainly: Anti-inflammatory activity in Wistar rat model of carrageenan-induced edema assessed as reduction in right hind paw thickness at 1 mg/kg, po dosed 1 hour before carrageenan injection measured 3 hrs post carrageenan challenge by digital plethysmometry. Format: functional, organism-based. More on the design: dose 1 mg/kg. In outline: as §2

Each structure is given as a SMILES string. The source made the active and inactive calls. The rule behind the calls is not given here. A value given as a limit tells only on which side of the number the result lay.

Chain of Transcription factor p65 (Mus musculus) (Q04207 whole entry): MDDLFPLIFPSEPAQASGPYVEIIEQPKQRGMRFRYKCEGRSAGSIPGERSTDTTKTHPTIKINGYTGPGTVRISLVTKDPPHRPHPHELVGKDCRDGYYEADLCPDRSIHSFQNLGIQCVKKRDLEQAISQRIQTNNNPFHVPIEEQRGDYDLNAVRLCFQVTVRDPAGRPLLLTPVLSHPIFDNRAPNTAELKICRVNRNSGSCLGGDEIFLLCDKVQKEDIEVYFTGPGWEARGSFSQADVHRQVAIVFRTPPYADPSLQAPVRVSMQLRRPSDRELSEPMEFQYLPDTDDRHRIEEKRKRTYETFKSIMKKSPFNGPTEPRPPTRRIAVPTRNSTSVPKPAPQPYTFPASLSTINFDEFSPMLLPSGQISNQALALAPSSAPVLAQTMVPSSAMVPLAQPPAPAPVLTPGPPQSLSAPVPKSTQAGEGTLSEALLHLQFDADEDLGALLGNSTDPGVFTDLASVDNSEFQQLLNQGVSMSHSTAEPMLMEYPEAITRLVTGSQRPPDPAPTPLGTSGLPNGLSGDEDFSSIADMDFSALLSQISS

Take `Cc1[nH]c2ccccc2c1CCNS(=O)(=O)c1cccc(/C=C/C(=O)NO)c1`: the Activity result in the data set with RAW264.7 [1] is recorded as “Non-toxic”. The inhibition entry in the data set on RAW264.7 [2], in the data set on RAW264.7 [3], in the data set with Rattus norvegicus [5] and in the data set on RAW264.7 [11] was “Active” throughout. In [4], the inhibition result is “Dose-dependent effect”. Further, the IC50 (as a rule, the point on the concentration scale where inhibition reaches its midpoint) on Histone deacetylase was 7.9 nM; with RAW264.7 [6] it was 360 nM; with RAW264.7 [7], 1500 nM; in the data set on RAW264.7 [8], 13 nM; with RAW264.7 [9], 320 nM. This molecule came in with a Retention_time in [10] of 23.3 min.

As for `Cc1[nH]c2ccccc2c1CCN(C)S(=O)(=O)c1ccc(/C=C/C(=O)NO)cc1`, the IC50 against Histone deacetylase was 47.4 nM; in the data set with RAW264.7 [6], 1000 nM; in the data set with RAW264.7 [7] it was above 10000 nM; in the data set on RAW264.7 [8], 5.5 nM; with RAW264.7 [9], 2900 nM. The same molecule registered a Retention_time in data set [10] of 25.51 min.

Take `Cc1[nH]c2ccccc2c1CCN(C(C)C)S(=O)(=O)c1ccc(/C=C/C(=O)NO)cc1`: the IC50 on Histone deacetylase was 9.2 nM; with RAW264.7 [6], 1600 nM; in the data set on RAW264.7 [7], above 10000 nM; in the data set on RAW264.7 [8], 4.5 nM; in the data set with RAW264.7 [9] it was 7400 nM. Further, in data set [10], the Retention_time is 28.67 min.

With `CCN(CC)CCn1c(C)c(CCNS(=O)(=O)c2ccc(/C=C/C(=O)NO)cc2)c2ccccc21`, the IC50 worked out at 7.3 nM on Histone deacetylase; 3100 nM in the data set with RAW264.7 [6]; 1500 nM in the data set on RAW264.7 [7]; 0.14 nM in the data set with RAW264.7 [8]; 3100 nM in the data set on RAW264.7 [9]. In data set [10], this molecule had a Retention_time of 16.67 min.

Consider `O=C(/C=C/c1ccc(S(=O)(=O)NCCc2c[nH]c3ccccc23)cc1)NO`, for which the IC50 against Histone deacetylase was 6.6 nM; in the data set on RAW264.7 [6], 740 nM; with RAW264.7 [7], 1200 nM; in the data set with RAW264.7 [8], 0.014 nM; in the data set on RAW264.7 [9] it was 2200 nM. The Retention_time in data set [10] was 22.17 min.

In the case of `O=C(/C=C/c1ccc(S(=O)(=O)N2CCc3c([nH]c4ccccc34)C2)cc1)NO`, the IC50 against Histone deacetylase was 43.9 nM; in the data set with RAW264.7 [6] it was 3700 nM; in the data set with RAW264.7 [7], above 10000 nM; with RAW264.7 [8], 31 nM; with RAW264.7 [9], 7200 nM. This molecule displayed a Retention_time in data set [10] of 25.18 min.

Regarding `CCN(CCc1c(C)[nH]c2ccccc12)S(=O)(=O)c1ccc(/C=C/C(=O)NO)cc1`, the IC50 on Histone deacetylase was 29.6 nM; with RAW264.7 [6], 1200 nM; with RAW264.7 [7], above 10000 nM; with RAW264.7 [8], 5.9 nM; in the data set on RAW264.7 [9], 2900 nM. The Retention_time in [10] is given as 27.17 min.

In the case of `Cc1[nH]c2ccccc2c1CCNS(=O)(=O)c1ccc(/C=C/C(=O)NO)cc1`, the Activity result in the data set with RAW264.7 [1] was “Non-toxic”. For the same molecule, the inhibition entry with RAW264.7 [2], in the data set on RAW264.7 [3], with Rattus norvegicus [5] and in the data set with RAW264.7 [11] was “Active” throughout. For the same molecule, the inhibition result in [4] was “Dose-dependent effect”. In addition, the IC50 against Histone deacetylase amounted to 2.8 nM; in the data set with RAW264.7 [6], 740 nM; in the data set with RAW264.7 [7], 480 nM; in the data set with RAW264.7 [8], 20 nM; in the data set with RAW264.7 [9] it was 330 nM. The molecule also had a Retention_time in data set [10] of 23.3 min.

Take `O=C(/C=C/c1cccc(S(=O)(=O)Nc2ccccc2)c1)NO` [BELINOSTAT]: the IC50 in the data set on RAW264.7 [6] amounted to 2200 nM; in the data set on RAW264.7 [7] it was 4700 nM; in the data set with RAW264.7 [8], 0.059 nM; in the data set with RAW264.7 [9], 8280 nM.

Regarding `Cn1cc(CCNS(=O)(=O)c2ccc(/C=C/C(=O)NO)cc2)c2ccccc21`, the IC50 against Histone deacetylase is 5.7 nM; in the data set on RAW264.7 [6] it was 290 nM; in the data set on RAW264.7 [7], 620 nM; with RAW264.7 [8], 32 nM; with RAW264.7 [9] it was 1500 nM. The molecule also showed a Retention_time in [10] of 24.21 min.

Consider `Cc1[nH]c2ccccc2c1CCNS(=O)(=O)c1ccc(C(=O)NO)cc1`, for which the IC50 at Histone deacetylase was 771.8 nM; with RAW264.7 [6], above 10000 nM; in the data set on RAW264.7 [7] it was above 10000 nM; in the data set with RAW264.7 [8] it was 23.9 nM; with RAW264.7 [9] it was above 10000 nM. Also, in data set [10], the Retention_time came to 21.88 min.

Turning to `COc1ccc2c(c1)c(CC(=O)O)c(C)n2C(=O)c1ccc(Cl)cc1`, the inhibition result in the data set on Rattus norvegicus [12] was “Active”.

`Cc1c(CCNS(=O)(=O)c2ccc(/C=C/C(=O)NO)cc2)c2ccccc2n1C`: the Activity entry in the data set with RAW264.7 [1] is on record as “Non-toxic”. The inhibition result in the data set with RAW264.7 [2], with RAW264.7 [3], in the data set on Rattus norvegicus [5] and in the data set with RAW264.7 [11] was “Active” throughout. The inhibition entry in data set [4] was “Dose-dependent effect”. Moreover, the IC50 came out at 3.3 nM at Histone deacetylase; 300 nM with RAW264.7 [6]; 800 nM in the data set with RAW264.7 [7]; 14 nM in the data set on RAW264.7 [8]; 150 nM with RAW264.7 [9]. Further, the Retention_time in data set [10] is reported as 25.96 min.

As to `CCn1c(C)c(CCNS(=O)(=O)c2ccc(/C=C/C(=O)NO)cc2)c2ccccc21`, the Activity entry in the data set on RAW264.7 [1] is listed as “Non-toxic”. Besides, the inhibition result with RAW264.7 [2], with RAW264.7 [3], with Rattus norvegicus [5] and in the data set on RAW264.7 [11] was “Active” in each case. Moreover, in [4], the inhibition result is “Dose-dependent effect”. Besides, the IC50 came out at 3.4 nM against Histone deacetylase; 260 nM in the data set with RAW264.7 [6]; 730 nM in the data set with RAW264.7 [7]; 21 nM with RAW264.7 [8]; 270 nM with RAW264.7 [9]. Moreover, the Retention_time in data set [10] turned out to be 27.93 min.
